Experimental data taken from ChEMBL document CHEMBL2417369, “Synthesis and evaluation of heteroaryl substituted diazaspirocycles as scaffolds to probe the ATP-binding site of protein kinases” (Bioorg Med Chem, 2013).

Tests used:
[1] = system: Fibroblast growth factor receptor 2 (Homo sapiens), P21802 [N549H]; assay: Inhibition of FGFR2 N549H mutant (unknown origin) at 30 uM by microfluidic mobility shift assay relative to control
Summary of the method: (§1)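 Single-point screen at 30 µM test compound across a 24-kinase panel in a microfluidic assay format. ATP was set near each enzyme's Km,[ATP]. […] The pan-AGC inhibitor H-89 served as an internal control on every assay plate.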

[2] = system: Tyrosine-protein kinase ABL1 (Homo sapiens), P00519 [H396P]; assay: Inhibition of ABL H396P mutant (unknown origin) at 30 uM by microfluidic mobility shift assay relative to control; assay type: protein assay; summary of the method: as §1
[3] = molecular target: T1, Mitogen-activated protein kinase 12 (Homo sapiens) (UniProt P53778); assay: Inhibition of p38gamma (unknown origin) at 30 uM by microfluidic mobility shift assay relative to control
T1 sequence (whole entry): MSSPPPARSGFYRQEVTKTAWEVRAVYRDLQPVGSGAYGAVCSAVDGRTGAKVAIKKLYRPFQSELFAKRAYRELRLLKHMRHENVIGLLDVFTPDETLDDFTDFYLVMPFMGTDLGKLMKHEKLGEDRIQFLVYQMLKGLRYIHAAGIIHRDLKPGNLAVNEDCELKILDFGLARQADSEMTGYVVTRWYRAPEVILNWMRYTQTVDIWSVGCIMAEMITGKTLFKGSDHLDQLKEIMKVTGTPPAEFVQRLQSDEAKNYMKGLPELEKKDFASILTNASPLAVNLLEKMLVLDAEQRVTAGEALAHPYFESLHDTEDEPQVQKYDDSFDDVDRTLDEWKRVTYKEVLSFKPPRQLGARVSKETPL
Summary of the method: (§2)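 Single-point screen against a 24-kinase panel in a commercial microfluidic assay format. Compounds were tested at 30 µM, with ATP at approximately the Km,[ATP] of each enzyme. H-89 was included on each assay plate as an internal control.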

Homo sapiens = species: Homo sapiens; assay: Inhibition of CSNK1 (unknown origin) at 30 uM by microfluidic mobility shift assay relative to control; summary of the method: as §1
[4] = molecular target: T2, Inhibitor of nuclear factor kappa-B kinase subunit beta (Homo sapiens) (UniProt O14920); assay: Inhibition of IKKbeta (unknown origin) at 30 uM by microfluidic mobility shift assay relative to control; summary of the method: as §1
T2 sequence (whole entry): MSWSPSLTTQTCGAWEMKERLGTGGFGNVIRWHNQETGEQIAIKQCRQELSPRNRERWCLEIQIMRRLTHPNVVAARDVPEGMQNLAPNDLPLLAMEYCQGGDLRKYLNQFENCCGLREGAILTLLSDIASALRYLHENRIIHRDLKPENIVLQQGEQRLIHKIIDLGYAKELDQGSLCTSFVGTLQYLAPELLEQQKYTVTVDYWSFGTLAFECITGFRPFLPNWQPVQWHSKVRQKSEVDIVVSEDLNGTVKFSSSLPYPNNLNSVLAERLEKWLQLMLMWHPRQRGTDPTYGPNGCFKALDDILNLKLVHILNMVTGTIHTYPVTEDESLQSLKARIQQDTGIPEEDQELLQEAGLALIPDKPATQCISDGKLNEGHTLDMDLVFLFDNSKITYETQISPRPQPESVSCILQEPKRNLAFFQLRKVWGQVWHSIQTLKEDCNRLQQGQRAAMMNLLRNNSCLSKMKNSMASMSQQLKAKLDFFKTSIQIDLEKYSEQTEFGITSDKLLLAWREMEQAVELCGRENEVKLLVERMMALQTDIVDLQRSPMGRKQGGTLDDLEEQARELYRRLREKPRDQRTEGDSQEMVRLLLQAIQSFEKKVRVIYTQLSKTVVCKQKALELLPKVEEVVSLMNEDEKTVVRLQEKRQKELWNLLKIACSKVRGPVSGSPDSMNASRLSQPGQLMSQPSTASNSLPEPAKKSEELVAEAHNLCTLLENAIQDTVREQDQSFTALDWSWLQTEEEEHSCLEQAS

[5] = system: T3, Receptor-type tyrosine-protein kinase FLT3 (Homo sapiens), P36888 [D835Y]; assay: Inhibition of FLT3 D835Y mutant (unknown origin) at 30 uM by microfluidic mobility shift assay relative to control; summary of the method: as §1
T3 sequence (whole entry): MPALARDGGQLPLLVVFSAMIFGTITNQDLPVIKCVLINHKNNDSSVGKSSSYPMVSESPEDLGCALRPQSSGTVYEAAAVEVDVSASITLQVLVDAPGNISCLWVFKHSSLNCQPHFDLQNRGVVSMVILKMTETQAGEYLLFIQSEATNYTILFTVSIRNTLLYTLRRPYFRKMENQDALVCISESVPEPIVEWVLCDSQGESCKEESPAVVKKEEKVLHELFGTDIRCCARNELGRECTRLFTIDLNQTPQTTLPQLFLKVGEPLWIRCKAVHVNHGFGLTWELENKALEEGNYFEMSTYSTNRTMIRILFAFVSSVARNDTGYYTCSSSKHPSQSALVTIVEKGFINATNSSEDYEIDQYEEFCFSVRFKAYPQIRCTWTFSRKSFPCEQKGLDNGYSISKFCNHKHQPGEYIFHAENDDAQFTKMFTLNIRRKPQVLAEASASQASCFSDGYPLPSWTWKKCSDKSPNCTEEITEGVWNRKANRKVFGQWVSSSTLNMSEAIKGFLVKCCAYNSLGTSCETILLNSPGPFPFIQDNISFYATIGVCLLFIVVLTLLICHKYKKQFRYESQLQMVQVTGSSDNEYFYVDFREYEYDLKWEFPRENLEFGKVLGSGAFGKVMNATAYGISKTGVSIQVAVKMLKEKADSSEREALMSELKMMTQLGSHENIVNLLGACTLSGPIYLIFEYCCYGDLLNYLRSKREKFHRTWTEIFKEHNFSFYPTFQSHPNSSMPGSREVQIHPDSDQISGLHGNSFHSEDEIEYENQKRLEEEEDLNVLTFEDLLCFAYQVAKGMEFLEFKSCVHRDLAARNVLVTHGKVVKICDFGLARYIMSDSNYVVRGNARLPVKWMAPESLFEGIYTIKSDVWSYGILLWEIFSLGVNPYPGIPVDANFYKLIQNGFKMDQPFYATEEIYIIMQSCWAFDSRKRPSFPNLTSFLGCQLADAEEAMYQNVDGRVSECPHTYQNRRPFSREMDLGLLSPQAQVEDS

[6] = molecular target: T4, Testis-specific serine/threonine-protein kinase 1 (Homo sapiens) (UniProt Q9BXA7); assay: Inhibition of TSSK1 (unknown origin) at 30 uM by microfluidic mobility shift assay relative to control; summary of the method: as §2
T4 sequence (whole entry): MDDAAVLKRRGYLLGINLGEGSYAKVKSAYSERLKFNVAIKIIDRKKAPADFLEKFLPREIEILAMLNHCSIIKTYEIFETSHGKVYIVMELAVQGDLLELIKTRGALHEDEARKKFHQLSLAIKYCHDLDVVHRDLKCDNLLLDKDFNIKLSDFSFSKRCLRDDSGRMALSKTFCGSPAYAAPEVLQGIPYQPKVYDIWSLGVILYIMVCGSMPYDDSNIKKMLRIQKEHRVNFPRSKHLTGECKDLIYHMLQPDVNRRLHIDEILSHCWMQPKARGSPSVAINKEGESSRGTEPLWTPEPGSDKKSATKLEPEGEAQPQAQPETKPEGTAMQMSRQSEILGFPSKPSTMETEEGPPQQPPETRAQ

Fibroblast growth factor receptor 2 (Homo sapiens), P21802 [N549H], sequence (P21802 whole entry N549H): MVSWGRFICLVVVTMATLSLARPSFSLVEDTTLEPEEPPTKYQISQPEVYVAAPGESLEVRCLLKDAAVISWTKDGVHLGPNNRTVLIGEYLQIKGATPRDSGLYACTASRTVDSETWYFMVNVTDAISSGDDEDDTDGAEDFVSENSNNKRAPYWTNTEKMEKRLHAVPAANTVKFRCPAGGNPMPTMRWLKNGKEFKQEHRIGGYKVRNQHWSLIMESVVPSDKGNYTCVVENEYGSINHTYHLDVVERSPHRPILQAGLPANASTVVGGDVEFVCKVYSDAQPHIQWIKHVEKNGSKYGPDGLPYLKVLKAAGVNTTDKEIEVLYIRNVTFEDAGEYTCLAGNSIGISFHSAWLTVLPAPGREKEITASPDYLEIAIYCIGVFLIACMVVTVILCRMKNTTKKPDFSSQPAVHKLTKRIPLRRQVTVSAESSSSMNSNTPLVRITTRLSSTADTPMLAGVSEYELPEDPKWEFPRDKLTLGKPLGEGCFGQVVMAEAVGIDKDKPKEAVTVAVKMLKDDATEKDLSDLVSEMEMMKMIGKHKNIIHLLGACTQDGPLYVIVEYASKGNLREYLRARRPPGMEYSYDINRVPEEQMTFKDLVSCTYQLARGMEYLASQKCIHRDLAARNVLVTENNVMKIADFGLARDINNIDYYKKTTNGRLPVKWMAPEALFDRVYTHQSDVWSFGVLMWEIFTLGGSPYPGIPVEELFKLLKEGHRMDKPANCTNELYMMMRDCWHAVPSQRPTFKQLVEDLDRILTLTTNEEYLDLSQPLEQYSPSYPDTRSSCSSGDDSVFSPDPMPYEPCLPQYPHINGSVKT

Compound	inhibition [1] [%]	inhibition [2] [%]	inhibition [3] [%]	inhibition (Homo sapiens) [%]	inhibition [4] [%]	inhibition [5] [%]	inhibition [6] [%]
c1ccc(C2CCNC3(CCN(c4ncnc5[nH]cnc45)CC3)C2)cc1 (racemic)	20	42	6	11	100	45	99
c1ccc(CC2CCNC3(CCN(c4ncnc5[nH]cnc45)CC3)C2)cc1 (racemic)	22	15	11	11	95	22	97
c1ccc(CC2CCC3(CCN(c4ncnc5[nH]cnc45)CC3)NC2)cc1 (racemic)	15	28	3	14	83	56	65
